# Hits are enriched below; roughly 3.5% of the tested compounds scored in any of these assays.
# RGS4 act = RGS4 potentiation or activation; HEK293 M3R/inducible RGS4, carbachol calcium flux Fluo4; active compounds read low; B-score at 10 µM; hit rate 0.92% among 310,000;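 active = B-score of the integrated calcium signal more than 4 SD below the library mean, with starting fluorescence not abnormally high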;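 note: negative B-score means reduced calcium response which marks RGS4 activation or potentiation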
#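 Detection: kinetic calcium fluorescence imaging with Fluo4-AM dye, 2 µM / Material: HEK293 cells with stable M3R and inducible RGS4 / Schedule: recording 10 s baseline at 1 Hz, 100 s post-agonist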
# RGS4 block = human RGS4 inhibition; HEK293 M3R/RGS4 inducible, Fluo-4 calcium flux; active compounds read high; triggered by carbachol at its EC20; B-score at 10 µM; hit rate 0.45% among 310,000; AID 463165;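 active = B-score, a plate-corrected calcium signal, over three deviations above library mean, with baseline fluorescence within five deviations of library mean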;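 note: RGS4 expression induced by doxycycline in cells with stable M3 receptor; B-score is computed from the integrated fluorescence ratio over baseline after carbachol; higher B-score means a larger calcium signal and so more RGS4 inhibition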
# Target sequence (P49798 whole entry, looked up): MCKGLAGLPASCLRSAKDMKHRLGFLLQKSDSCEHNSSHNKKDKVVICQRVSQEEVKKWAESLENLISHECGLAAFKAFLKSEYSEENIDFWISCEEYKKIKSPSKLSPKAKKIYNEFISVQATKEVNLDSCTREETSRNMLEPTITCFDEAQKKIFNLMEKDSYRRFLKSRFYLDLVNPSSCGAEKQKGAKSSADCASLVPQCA
# MrgX1 ag = agonists of human MrgX1 receptor; MrgX1-HEK293 cells, Fluo-4 calcium fluorescence, agonist mode; active compounds read high; B-score at 10 µM; hit rate 0.44% among 310,000;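 active = calcium response B-score plate-corrected fluorescence ratio at least 3 library SD, with starting fluorescence B-score inside 5 SD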
# Target sequence (Q96LB2 whole entry, looked up): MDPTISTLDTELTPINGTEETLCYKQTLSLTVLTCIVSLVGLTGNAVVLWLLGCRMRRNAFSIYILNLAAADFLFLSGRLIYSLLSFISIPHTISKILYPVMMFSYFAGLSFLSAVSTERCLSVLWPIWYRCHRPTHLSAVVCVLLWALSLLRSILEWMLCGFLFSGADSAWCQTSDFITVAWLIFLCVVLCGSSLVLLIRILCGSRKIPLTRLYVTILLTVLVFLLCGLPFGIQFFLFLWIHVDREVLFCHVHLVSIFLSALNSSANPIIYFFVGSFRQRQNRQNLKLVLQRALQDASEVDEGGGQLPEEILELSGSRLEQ
#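 Test system: HEK293 cells stably expressing human MrgX1 receptor; amount: 15,000 cells per well; doses: compound delivered in addition one of three; times: overnight plating before 1 h dye loading; detection: Fluo-4 NW calcium-flux fluorescence, kinetic read; read-out basis: B-scored fluorescence response ratio; controls: positive and negative controls per plate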
# MrgX1 antagonist = blocks BAM8-22 activation of human MrgX1 receptor | Q96LB2 | MRGX1-HEK293 calcium flux, Fluo-4, BAM8-22 antagonism; active compounds read low | B-score at 10 µM | hit rate 1.3% among 310,000 | AID 588676;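 active = calcium-response B-score plate-corrected more than 3 library SD below zero, starting fluorescence within 5 deviations, no agonist response on first addition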;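 note: peak minus trough fluorescence over baseline after final BAM8-22 challenge near maximal dose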
# MrgX1 allo act = human MrgX1 positive allosteric modulation, primary screen. Q96LB2. MrgX1-HEK293, Fluo-4 calcium flux, FDSS; active compounds read high. B-score at 10 µM. hit rate 0.63% among 310,000;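 active = plate-corrected calcium response at least 3 library SD above typical, normal starting fluorescence, not activating the receptor alone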;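 note: compound read alongside a low EC10 to EC30 dose of BAM8-22 agonist; peak minus trough fluorescence over baseline measured at the second addition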
# Numbers without * were called inactive; i = inactive; · = no result shown.
SMILES,RGS4 act,RGS4 block,MrgX1 ag,MrgX1 antagonist,MrgX1 allo act
O=C(N/N=C/c1ccccn1)c1cccc(S(=O)(=O)Nc2ccccc2Cl)c1,i,i,i,i,16*
CNCCOc1ccccc1-c1ccccc1,i,i,i,i,i
CC1CCN(CCCCOc2ccc(Br)cc2)CC1,-7.4*,i,i,i,i
COc1ccc2c(c1)c1nc3ccccc3nc1n2Cc1ccc(OC(C)C)c(OC)c1,i,i,i,-6.7*,i
CCOc1ccc(N(CC(=O)NC2CCCCC2)S(=O)(=O)c2ccccc2)cc1,i,i,i,i,i
CCCNC(=O)c1ccc(CN2CCc3ccccc3C2)cc1,-7.1*,i,i,i,i
O=C(Nc1cccnc1)c1ccc(NS(=O)(=O)c2cccc([N+](=O)[O-])c2)cc1,i,i,i,i,14*
Cc1noc(/C=C/N(C)C)c1S(=O)(=O)N1CCC(C(=O)NC(C)(C)C)CC1,i,i,i,i,i
Cc1ccc(C)c(S(=O)(=O)N2CCN(C(=O)CSc3ccccc3F)CC2)c1,i,i,i,i,i
CN(C(=O)COC(=O)c1cccc(S(=O)(=O)N2CCOCC2)c1)C1CCS(=O)(=O)C1 (stereo not drawn),i,i,i,-5.4*,i
COc1ccc(CC(=O)NC(=S)NNC(=O)COc2c(C)cccc2C)cc1,i,i,27*,i,i
Cc1c(Br)c([N+](=O)[O-])nn1CC(=O)NCCc1c[nH]c2ccccc12,i,i,i,-5*,i
COc1ccc(CCn2c(=N)c(S(=O)(=O)c3ccc(Cl)cc3)cc3c(=O)n4ccccc4nc32)cc1,i,i,i,-5.5*,i
O=C(/C=C/c1ccc([N+](=O)[O-])s1)N1CCCCC1,i,i,i,i,i
Cc1ccc(-c2csc(NC(=O)c3ccc(C)o3)n2)cc1,i,i,i,i,i
Cc1cc2ncn(C(=O)c3c(-c4ccccc4)noc3C)c2cc1C,i,i,i,i,i
Cc1ccc(S(=O)(=O)NCC(=O)OCN2C(=O)c3ccccc3C2=O)cc1,i,i,i,i,i
CCOC(=O)CC(=O)CSc1nc(CC)c(C)cc1C#N,i,i,i,i,i
Cc1ccc2c(c1)c1c(n2C)C(C(N)=O)CCC1 (stereo not drawn),i,i,i,i,i
COC(CNC(=O)[C@H](CSCc1ccccc1)N1Cc2ccccc2C1=O)OC,i,i,i,i,8.2*
CCc1ccc(OCC(=O)NNC(=O)Cc2ccc(S(=O)(=O)N3CCOCC3)s2)cc1,i,i,i,-6.9*,i
COc1ccc(S(=O)(=O)N2CCN(C(=O)c3cc(-c4ccc(Br)cc4)n[nH]3)CC2)cc1OC,-7*,i,i,i,i
O=C(CSCc1c(Cl)cccc1Cl)Nc1ccc2c(c1)OCO2,-7.5*,i,i,i,i
O=C(/C=C/c1ccccc1)CC(O)(c1ccccc1)C(F)(F)C(F)F (stereo not drawn),-8.9*,i,i,i,i
O=C(/C=C/c1ccc([N+](=O)[O-])cc1)OCC(=O)N1c2ccccc2Sc2ccccc21,-8.2*,i,i,i,i
SMILES,RGS4 act,RGS4 block,MrgX1 ag,MrgX1 antagonist,MrgX1 allo act
COc1ccc(CCNC(=O)/C(C#N)=C2\N=C(NC(=O)c3ccco3)c3ccccc32)cc1,i,i,i,-4.7*,i
O=C(Nc1ccc(CN2CCCCC2)cc1)c1cc(Br)ccc1Cl,i,i,i,-5.5*,i
Cc1ccc(N2CN(Cc3cccnc3)CNC2=S)c(C)c1,i,i,i,i,i
COc1ccc(N(CCC#N)S(=O)(=O)c2cccc3nsnc23)cc1,i,i,i,i,i
CCOc1ccc(C(=O)Nc2ccc(NC(=O)c3cccs3)cc2)cc1[N+](=O)[O-],i,i,i,-7.3*,i
CC(C)c1nnc(NC(=O)C2CCCO2)s1 (stereo not drawn),i,i,i,i,i
CCN(CC)c1nc(SCCOC(=O)Nc2ccccc2)nc(N(CC)CC)n1,-8.8*,i,i,i,i
CCOC(=O)C1CCCN(S(=O)(=O)c2cc3[nH]c(=O)c(=O)[nH]c3cc2C)C1 (stereo not drawn),i,i,i,i,i
C(#Cc1ccccc1)C[N+]1(CC#Cc2ccccc2)CCCCC1,-8.6*,i,i,i,i
Cc1ccc(C)c(CN2CCC(CNC(=O)Nc3ccc(Cl)cc3)CC2)c1,i,i,i,i,i
O=S(=O)(Nc1ccc(O)c2ccccc12)c1ccc(F)cc1,i,i,i,i,i
Cc1cc2cccc(C)c2nc1SCC(=O)NNC(=O)c1ccco1,i,i,i,i,12*
COc1cc(NC(=O)c2c(F)c(F)c(OC)c(F)c2F)ccc1NC(=O)c1cccs1,i,i,i,i,i
CC(=O)Nc1ccc2c(c1)CCCC2,i,i,i,i,i
CCOC(=O)C(NC(=O)C1C(C)N1S(=O)(=O)c1ccc(C)cc1)C(=O)OCC (stereo not drawn),i,i,i,i,i
Cc1cc(CNC(=S)Nc2ccc(Br)cc2Cl)nn1C,i,i,i,i,i
C/C(=C\c1ccccc1)C(=O)Nc1ccc(Cl)cn1,i,i,i,i,i
N/C(=N\OC(=O)Oc1ccccc1)c1ccc(Cl)cc1,-9.5*,i,i,i,i
CC1(C)CC(=O)c2sc(NC(=O)c3ccccc3)nc2C1,i,i,i,i,i
Fc1ccc(C(CNC(=S)NC2CCCCC2)N2CCOCC2)cc1 (stereo not drawn),i,i,i,i,i
CCc1cc[n+](-c2nc3ccccc3nc2[N-]S(=O)(=O)c2ccc(Br)s2)cc1,i,i,i,-6.5*,i
COCC(C)NC(=O)CSc1nc2ccccc2n1CCc1ccccc1 (stereo not drawn),i,i,28*,i,i
NS(=O)(=O)c1ccc(CCNCc2cc(Br)ccc2OCc2ccccc2F)cc1,i,i,i,-4.7*,i
Cc1ccc(Cc2c(C)nc3nc(SCC(=O)NCCCN4CCOCC4)nn3c2C)cc1,i,i,i,i,i
Cc1nc2nc(SCC(=O)NCCCN3CCCC(C)C3)nn2c(C)c1Cc1ccccc1Cl (stereo not drawn),i,i,i,i,i
CSc1ccccc1NC(=O)C(=O)c1c[nH]c2ccccc12,i,i,i,i,i
COc1cc(/C=C2/SC(=Nc3ccc(O)cc3)NC2=O)ccc1O,i,i,i,-5*,i
